The results in this text go back to ChEMBL document CHEMBL1221409, “Antioxidant and anti-inflammatory phenylpropanoid derivatives from Calamus quiquesetinervius” (J Nat Prod, 2010).

Data set [1] in a line: Cytotoxicity against mouse RAW264.7 cells assessed as cell viability upto 100 uM by MTS assay. The settings on record: read-out: Activity. Type of data set: cell-based. The procedure, abridged: (§1)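 RAW 264.7 cells were incubated 24 h with the agent at various concentrations up to 100 µM, with or without LPS in the medium. Cell viability was read by MTS assay.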
For orientation: Tetrazolium assays rely on reduction of a dye to a coloured formazan, in cell work by metabolically active cells.

A short description of data set [2]: Antioxidant activity assessed as superoxide radical scavenging activity by chemiluminescence analysis. In kind it is functional. The gist of the method: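 Superoxide (·O2−) scavenging was tested with Trolox and quercetin as positive controls. Values are from three replicates, reported as means ± SD.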
The next data set has as its system RAW264.7. The experiment in a line: Antiinflammatory activity against LPS-stimulated mouse RAW264.7 cells assessed as inhibition of NO production after 24 hrs. In kind it is functional, cell-based. The settings on record: RAW264.7, 24 h. The gist of the method:
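RAW 264.7 macrophages were stimulated with LPS in the presence of the test agent for 24 h. Inhibition of NO production was expressed as IC50, with quercetin as the reference.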

Data set [3] deals with Radical scavenging activity. The experiment in a line: Antioxidant activity assessed as DPPH radical scavenging activity after 30 mins by ELISA reader. Type of data set: functional. The gist of the method: (§2)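 Radical scavenging was tested with Trolox and quercetin as positive controls. Values are from three replicates, reported as means ± SD and expressed as IC50.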
Background: DPPH is a stable violet radical that fades when it is reduced.

Data set [4] is described as follows: Antioxidant activity assessed as hydroxyl radical scavenging activity by chemiluminescence analysis. Type of data set: functional. The procedure, abridged: as §2
Data set [5] is described as follows: Cytotoxicity against LPS-stimulated mouse RAW264.7 cells assessed as cell viability upto 100 uM by MTS assay. In kind it is cell-based. As to conditions: LPS-stimulated RAW264.7 cells, read-out: Activity. The gist of the method:
as §1

As to `COc1cc(/C=C/C(=O)OC[C@H]2O[C@@](CO)(O[C@H]3O[C@H](CO)[C@@H](OC(=O)/C=C/c4ccc(O)c(OC)c4)[C@H](O)[C@H]3OC(C)=O)[C@@H](OC(=O)/C=C/c3ccc(O)c(OC)c3)[C@@H]2O)ccc1O`, the viability in data set [1] and in data set [5] was above 90% throughout. Besides, the IC50 came out at 184 µM in data set [2], 42.1 µM with RAW264.7, 69.1 µM in data set [3] and 3.6 µM in data set [4].
With `Cc1c(C)c2c(c(C)c1O)CCC(C)(C(=O)O)O2` (configuration not stated) [TROLOX], the IC50 in data set [2] was found to be 25.3 µM; in data set [3] it was 32.9 µM; in data set [4], 4.31 µM.
Turning to `COc1cc(/C=C/C(=O)OC[C@H]2O[C@@](CO)(O[C@H]3O[C@H](CO)[C@@H](OC(=O)/C=C/c4ccc(O)cc4)[C@H](O)[C@H]3OC(C)=O)[C@@H](OC(=O)/C=C/c3ccc(O)c(OC)c3)[C@@H]2O)ccc1O`, the viability in data set [1] and in data set [5] was above 90% throughout. In addition, the IC50 in data set [2] is above 200 µM; with RAW264.7, 9.2 µM; in data set [3], 68.4 µM; in data set [4], 5.5 µM.
Regarding `COc1cc(/C=C/C(=O)OC[C@H]2O[C@@](CO)(O[C@H]3O[C@H](COC(C)=O)[C@@H](OC(=O)/C=C/c4ccc(O)cc4)[C@H](O)[C@H]3O)[C@@H](OC(=O)/C=C/c3ccc(O)c(OC)c3)[C@@H]2O)ccc1O`, the viability in data set [1] and in data set [5] was above 90% throughout. In addition, the half-maximal inhibitory concentration (IC50) is above 200 µM in data set [2], 9.5 µM with RAW264.7, 64.4 µM in data set [3] and 8.4 µM in data set [4].
In the case of `COc1cc(/C=C/C(=O)OC[C@H]2O[C@@](CO)(O[C@H]3O[C@H](COC(C)=O)[C@@H](OC(=O)/C=C/c4ccc(O)c(OC)c4)[C@H](O)[C@H]3O)[C@@H](OC(=O)/C=C/c3ccc(O)c(OC)c3)[C@@H]2O)ccc1O`, the viability in data set [1] and in data set [5] was above 90% each time. In addition, the IC50 in data set [2] was above 200 µM; in the data set on RAW264.7 it was 60.3 µM; in data set [3] it was 99.6 µM; in data set [4], 7.4 µM.
As to `COc1cc(/C=C/C(=O)OC[C@H]2O[C@@](CO)(O[C@H]3O[C@H](CO)[C@@H](OC(=O)/C=C/c4ccc(O)c(OC)c4)[C@H](O)[C@H]3O)[C@@H](OC(=O)/C=C/c3ccc(O)c(OC)c3)[C@@H]2O)ccc1O`, the viability in data set [1] and in data set [5] was above 90% in each case. The IC50 in data set [2] was above 200 µM; in the data set with RAW264.7, 78.1 µM; in data set [3], 62.5 µM; in data set [4] it was 6.8 µM.
Consider `COc1cc([C@H]2Oc3c(OC)cc(/C=C/COC(=O)c4ccc(O)cc4)cc3[C@@H]2COC(=O)c2ccc(O)cc2)ccc1O` [QUIQUESETINERVIUSIN A], for which the viability in data set [1] and in data set [5] was above 90% each time. Moreover, the concentration for half-maximal inhibition (IC50) in data set [2] is above 200 µM; with RAW264.7, 23.4 µM; in data set [4] it was 23.7 µM.
As to `O=c1c(O)c(-c2ccc(O)c(O)c2)oc2cc(O)cc(O)c12` [QUERCETIN], in the data set on RAW264.7, the IC50 stood at 34.5 µM.
As for `COc1cc([C@H](O)[C@H](CO)Oc2c(OC)cc(-c3cc(=O)c4c(O)cc(O)cc4o3)cc2OC)ccc1O` [SALCOLIN B], the viability in data set [1] and in data set [5] was above 90% throughout. Further, the IC50 in data set [2] is above 200 µM; with RAW264.7, 29.5 µM; in data set [3] it was above 100 µM; in data set [4] it was 13.3 µM.
In the case of `COc1cc(C2Oc3c(OC)cc(/C=C/C=O)cc3C2COC(=O)c2ccc(O)cc2)ccc1O` (configuration not stated), the viability in data set [1] and in data set [5] was above 90% in each case. Besides, the IC50 in data set [2] was above 200 µM; in the data set with RAW264.7, 69 µM; in data set [3], above 100 µM; in data set [4], 19.1 µM.
In the case of `CCO[C@H](c1ccc(O)c(OC)c1)[C@H](COC(=O)c1ccc(O)cc1)Oc1ccc(/C=C/COC(=O)c2ccc(O)cc2)cc1OC` (relative stereo) [QUIQUESETINERVIUSIN C], the viability in data set [1] and in data set [5] was above 90% each time. Moreover, the IC50 in data set [2] was above 200 µM; in the data set on RAW264.7, 95.7 µM; in data set [3], above 100 µM; in data set [4], 16.6 µM.
Regarding `COc1cc([C@H]2Oc3c(OC)cc(/C=C/COC(=O)c4ccc(O)cc4)cc3[C@@H]2COC(=O)c2ccc(O)cc2)cc(OC)c1O` [QUIQUESETINERVIUSIN B], the viability in data set [1] and in data set [5] was above 90% in each case. Besides, the IC50 in data set [2] was above 200 µM; in the data set with RAW264.7, 223 µM; in data set [4], 25.7 µM.

For orientation: IC50 means the concentration that gives 50% inhibition.
